Consider eleven molecules from ChEMBL document CHEMBL3994654, “Discovery of phenyl acetamides as potent and selective GPR119 agonists” (Bioorg Med Chem Lett, 2017).

Broadly, the pIC50 is −log10 of the IC50, conventionally taken in molar units. As usually defined, the pEC50 is −log10 of the EC50, conventionally taken in molar units. By half-life is commonly meant the time in which the quantity being followed falls by half. Read a low half-life as fast loss.

A short description of data set [1]: Kinetic solubility in fasted state simulated intestinal fluid at pH 6.5. The class given is physicochemical. The conditions noted are these: read-out: Kinetic_solubility.
Data set [2] concerns the target T1, Glucose-dependent insulinotropic receptor (Mus musculus) (UniProt Q7TQP3).
T1 sequence (whole entry): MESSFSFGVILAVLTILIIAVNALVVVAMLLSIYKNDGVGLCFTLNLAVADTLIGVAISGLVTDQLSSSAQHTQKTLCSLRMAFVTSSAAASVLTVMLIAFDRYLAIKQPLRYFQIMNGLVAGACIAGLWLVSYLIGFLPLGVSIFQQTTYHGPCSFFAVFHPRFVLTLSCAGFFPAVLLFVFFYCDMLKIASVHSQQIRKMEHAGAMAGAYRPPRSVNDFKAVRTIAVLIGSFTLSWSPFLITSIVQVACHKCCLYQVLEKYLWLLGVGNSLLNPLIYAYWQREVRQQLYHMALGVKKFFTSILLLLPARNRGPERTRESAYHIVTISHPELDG
Briefly: Agonist activity at mouse GPR119 expressed in CHO cells co-expressing Galpha15 assessed as increase in intracellular cAMP level after 60 mins by HTRF assay relative to control. The class given is functional, cell-based. In outline:
(§1)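 EC50 values are means of at least 2 independent experiments, with a few single determinations. Maximal response is reported as the percentage of cAMP stimulation at the maximal dose tested, normalised to an internal agonist control set as 100%.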

Data set [3] has as its target Voltage-gated inwardly rectifying potassium channel KCNH2 (Homo sapiens, UniProt Q12809).
Data set [4] addresses T2, Glucose-dependent insulinotropic receptor (Homo sapiens) (UniProt Q8TDV5).
T2 sequence (whole entry): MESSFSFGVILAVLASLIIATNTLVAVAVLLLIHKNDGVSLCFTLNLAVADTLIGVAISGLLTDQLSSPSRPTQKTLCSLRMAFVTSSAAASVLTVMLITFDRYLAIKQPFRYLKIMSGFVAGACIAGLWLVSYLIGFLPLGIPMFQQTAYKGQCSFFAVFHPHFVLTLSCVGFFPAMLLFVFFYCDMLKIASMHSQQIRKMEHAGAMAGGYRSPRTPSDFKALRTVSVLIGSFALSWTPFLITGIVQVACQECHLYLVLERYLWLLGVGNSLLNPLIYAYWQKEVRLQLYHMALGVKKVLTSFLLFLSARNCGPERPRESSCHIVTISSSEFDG
Nature of the data set: Agonist activity at human GPR119 expressed in HEK293 cells assessed as increase in intracellular cAMP level after 60 mins by HTRF assay relative to control. The format is functional, cell-based. In outline: as §1
A general note: Cyclic AMP is a second messenger, typically raised through Gs and lowered through Gi signalling.

Data set [5] has as its target T3, Glucose-dependent insulinotropic receptor (Homo sapiens, UniProt Q8TDV5).
T3 sequence (Q8TDV5 whole entry): T2 sequence (whole entry)
Nature of the data set: Agonist activity at human GPR119 expressed in HEK293 cells assessed as increase in intracellular cAMP level after 60 mins by HTRF assay. The format is functional, cell-based. In outline: (§2)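 cAMP stimulation is also given as % control at the top concentration, relative to an internal agonist control set at 100% cAMP stimulation. EC50 values are means of at least 2 independent experiments, except for two compounds.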

Data set [6] concerns the target T4, Glucose-dependent insulinotropic receptor (Mus musculus, UniProt Q7TQP3).
T4 sequence (Q7TQP3 whole entry): T1 sequence (whole entry)
Briefly: Agonist activity at mouse GPR119 expressed in CHO cells co-expressing Galpha15 assessed as increase in intracellular cAMP level after 60 mins by HTRF assay. The class given is functional, cell-based. In outline:
as §2

Data set [7] is described as follows: Half life in Wistar Han rat at 0.5 mg/kg, iv by LC-MS/MS analysis. The class given is ADME, organism-based. The conditions noted are these: in vivo.

Structures are written as SMILES. pEC50, pIC50: −log10 of the molar value. In brackets after ≈: the same amount, converted by molar mass.

Chain of Voltage-gated inwardly rectifying potassium channel KCNH2 (Q12809 whole entry): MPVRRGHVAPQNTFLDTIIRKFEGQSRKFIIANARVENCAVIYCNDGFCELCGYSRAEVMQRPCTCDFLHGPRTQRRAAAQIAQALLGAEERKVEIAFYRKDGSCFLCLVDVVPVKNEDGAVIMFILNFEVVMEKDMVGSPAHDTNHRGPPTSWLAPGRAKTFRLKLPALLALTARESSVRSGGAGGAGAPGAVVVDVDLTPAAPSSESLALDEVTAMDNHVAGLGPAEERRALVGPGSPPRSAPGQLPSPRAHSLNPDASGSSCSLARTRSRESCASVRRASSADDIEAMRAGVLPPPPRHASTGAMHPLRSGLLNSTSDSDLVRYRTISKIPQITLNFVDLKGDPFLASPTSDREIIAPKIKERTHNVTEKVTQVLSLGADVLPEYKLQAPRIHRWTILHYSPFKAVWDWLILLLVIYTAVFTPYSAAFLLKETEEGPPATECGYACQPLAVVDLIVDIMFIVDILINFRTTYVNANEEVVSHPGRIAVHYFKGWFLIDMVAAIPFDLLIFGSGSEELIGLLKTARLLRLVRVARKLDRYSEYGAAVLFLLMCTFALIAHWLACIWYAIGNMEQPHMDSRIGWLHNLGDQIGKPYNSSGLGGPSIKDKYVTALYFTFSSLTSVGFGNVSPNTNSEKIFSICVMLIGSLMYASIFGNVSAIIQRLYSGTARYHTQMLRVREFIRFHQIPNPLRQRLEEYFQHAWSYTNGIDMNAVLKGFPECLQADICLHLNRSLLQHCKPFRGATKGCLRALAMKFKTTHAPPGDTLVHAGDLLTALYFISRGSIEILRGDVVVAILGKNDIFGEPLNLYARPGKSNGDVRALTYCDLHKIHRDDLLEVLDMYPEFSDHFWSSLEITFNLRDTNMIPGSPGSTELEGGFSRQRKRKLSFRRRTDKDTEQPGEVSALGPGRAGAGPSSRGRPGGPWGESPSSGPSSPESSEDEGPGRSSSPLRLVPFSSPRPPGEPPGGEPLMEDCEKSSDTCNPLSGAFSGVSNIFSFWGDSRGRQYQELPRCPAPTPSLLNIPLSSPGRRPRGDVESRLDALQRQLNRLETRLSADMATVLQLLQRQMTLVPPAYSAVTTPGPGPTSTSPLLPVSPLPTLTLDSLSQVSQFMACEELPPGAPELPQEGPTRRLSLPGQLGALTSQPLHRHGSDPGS

Turning to `O=C(Cc1ccc(OCC[C@@H]2C[C@@H]2C2CCN(c3ncc(Cl)cn3)CC2)cc1)NC1CC1`, the solubility kinetic in data set [1] is 22 µM (≈ 10 µg/mL). Further, the Activity in data set [2] was 91%; in data set [4] it was 104%. The pIC50 in data set [3] was less than 4.22. In addition, the pEC50 in data set [5] is 8.74; in data set [6], 8.82.
On to `CC(C)c1noc(N2CCC([C@H]3C[C@H]3CCOc3ccc(CC(=O)N4CCC4)c(F)c3)CC2)n1`, for which the solubility kinetic in data set [1] is 126 µM (≈ 59.3 µg/mL). Further, the figures for the Activity in data set [2] and in data set [4] were 102% and 78%, respectively. Further, in data set [3], the pIC50 is 5.15. Moreover, the pEC50 is 8.70 in data set [5] and 8.17 in data set [6]. Besides, in data set [7], the half-life was 1.8 h.
On to `O=C(Cc1ccc(OCC[C@@H]2C[C@@H]2C2CCN(c3ncc(Cl)cn3)CC2)cc1)N1CCC1`, for which the solubility kinetic in data set [1] was 97 µM (≈ 44.1 µg/mL). Besides, the Activity stood at 93% in data set [2] and 82% in data set [4]. The same molecule showed a pIC50 in data set [3] of 5.13. Besides, the pEC50 in data set [5] was 9.10; in data set [6], 9.30. In addition, the half-life in data set [7] is 4.7 h.
With `O=C(Cc1ccc(OCC[C@@H]2C[C@@H]2C2CCN(c3ncc(Cl)cn3)CC2)cc1F)N1CCC1`, the solubility kinetic in data set [1] was 137 µM (≈ 64.8 µg/mL). Moreover, the Activity in data set [2] amounted to 146%; in data set [4], 106%. For the same molecule, in data set [3], the pIC50 is 5.48. Also, the pEC50 in data set [5] is 9.70; in data set [6] it was 9.40. The molecule also showed a half-life in data set [7] of 6.9 h.
With `O=C(Cc1ccc(OCC[C@@H]2C[C@@H]2C2CCN(c3ncc(Cl)cn3)CC2)cc1F)N1CCCCC1`, in data set [1], the solubility kinetic is 124 µM (≈ 62.1 µg/mL). The Activity in data set [2] is 92%; in data set [4] it was 116%. Further, the pIC50 in data set [3] was 5.48. Further, the values for the pEC50 in data set [5] and in data set [6] were 8.82 and 8.66, respectively.
As to `COCc1cnc(N2CCC([C@H]3C[C@H]3CCOc3ccc(CC(=O)N4CCC4)c(F)c3)CC2)nc1`, the solubility kinetic in data set [1] is 152 µM (≈ 73.4 µg/mL). For the same molecule, the Activity in data set [2] was found to be 90%; in data set [4], 82%. In data set [3], this molecule showed a pIC50 of 4.72. The pEC50 in data set [5] is 9.15; in data set [6] it was 8.80. Further, the half-life in data set [7] was 1.9 h.
In the case of `NC(=O)Cc1ccc(OCC[C@@H]2C[C@@H]2C2CCN(c3ncc(Cl)cn3)CC2)cc1`, the Activity in data set [2] came to 68%; in data set [4], 85%. Also, the pEC50 in data set [5] is 7.17; in data set [6], 7.80.
Regarding `O=C(Cc1ccc(OCC[C@@H]2C[C@@H]2C2CCN(c3ncc(Cl)cn3)CC2)cc1F)N1CC(O)C1`, in data set [1], the solubility kinetic was 144 µM (≈ 70.4 µg/mL). The Activity came out at 110% in data set [2] and 89% in data set [4]. Also, the pEC50 in data set [5] was 9.10; in data set [6], 8.17. In data set [7], this molecule showed a half-life of 3.5 h.
For `O=C(Cc1ccc(OCC[C@@H]2C[C@@H]2C2CCN(c3ncc(Cl)cn3)CC2)nc1)N1CCC1`, the solubility kinetic in data set [1] is 83 µM (≈ 37.8 µg/mL). Moreover, the values for the Activity in data set [2] and in data set [4] were 133% and 112%, respectively. Besides, in data set [3], the pIC50 was 5.68. Also, the results for the pEC50 in data set [5] and in data set [6] were 8.03 and 8.29, respectively.
Consider `O=C(Cc1ccc(OCC[C@@H]2C[C@@H]2C2CCN(c3ncc(Cl)cn3)CC2)c(F)c1)N1CCC1`, for which the solubility kinetic in data set [1] was 65 µM (≈ 30.7 µg/mL). Further, the Activity came out at 91% in data set [2] and 106% in data set [4]. Moreover, the pEC50 in data set [5] is 8.66; in data set [6], 8.80.
In the case of `CCc1cnc(N2CCC([C@H]3C[C@H]3CCOc3ccc(CC(=O)N4CCC4)c(F)c3)CC2)nc1`, the solubility kinetic in data set [1] was 140 µM (≈ 65.3 µg/mL). Besides, the Activity in data set [2] was 111%; in data set [4], 103%. In data set [3], this molecule showed a pIC50 of 5.49. Also, the pEC50 is 9.40 in data set [5] and 9.08 in data set [6].
